# Reference: ChEMBL document CHEMBL4619779, “Tideglusib and Its Analogues As Inhibitors of Staphylococcus aureus SrtA” (J Med Chem, 2020)
# Active and inactive are the calls of the source. No cut-off for these calls is given here.
# What was measured:
# Staphylococcus aureus [1] = assay: Antibacterial activity against Staphylococcus aureus subsp. aureus USA300 infected in BALB/c mouse model of systemic infection assessed as mouse survival at 40 mg/kg/day, ip for 10 days; assay type: functional; details: 240 h
# How it was run: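 BALB/c females, 6 weeks old, n = 10. Drug suspended in ddH2O with 4% Tween 80 and 4% DMSO, given i.p. at 40 mg/kg every 24 hr. Saline was the placebo. Challenge by periorbital injection of USA300 4 hr after the first dose, about 1 × 10^8 CFU (lethal). Survival was followed for 10 days.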
# Staphylococcus aureus [2] = assay: Antibacterial activity against Staphylococcus aureus subsp. aureus str. Newman assessed as reduction in bacterial growth incubated for 24 hrs; assay type: functional
# How it was run: (§1)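 Overnight culture diluted 1:1000 in TSB, grown to A600 0.6-0.8, then diluted 1:400 in TSB. Aliquots incubated with the compound at a range of concentrations. A600 read every 1 hr for 24 hr to build growth curves. Technical triplicates per point; three independent experiments.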
# Staphylococcus aureus [3] = assay: Effect on cell growth of Staphylococcus aureus subsp. aureus USA300 at 150 ug/ml; assay type: organism-based; how it was run: as §1
# Staphylococcus aureus [4] = assay: Antibacterial activity against Staphylococcus aureus subsp. aureus USA300 infected in BALB/c mouse model of systemic infection assessed as prolongation of time to death at 40 mg/kg/day, ip for 10 days; assay type: functional, organism-based
# How it was run: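 BALB/c females, 6 weeks old, n = 10. USA300 grown 3 hr at 37 °C from a 1:1,000 dilution of overnight culture, washed, suspended in PBS. Compound suspended in ddH2O with 4% Tween 80 and 4% DMSO, given i.p. at 40 mg/kg every 24 hr; saline placebo. Mice challenged periorbitally 4 hr after the first dose. Survival followed over 10 days.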
# [5] = Solubility in PBS in presence of 1% DMSO by LC/MS analysis; assay type: physicochemical; details: PBS with 1% DMSO
# [6] = system: Sortase A (Staphylococcus aureus), Q9S446 [UNDEFINED MUTATION]; assay: Inhibition of Staphylococcus aureus SrtA delta N24 mutant expressed in Escherichia coli BL21 (DE3) using Abz-LPATG-Dnp substrate incubated for 20 mins in presence of 0.01% v/v Triton X-100 by FRET-based assay
# Sortase A [7] = target: T1, Sortase A (Staphylococcus aureus, UniProt Q9S446, DELTAN24); assay: Inhibition of Staphylococcus aureus SrtA delta N24 mutant expressed in Escherichia coli BL21 (DE3) assessed as reduction in IsdA (64 to 323 residues) transpeptidation incubated for 20 mins by SDS-PAGE analysis
# How it was run: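 His-tagged SrtAΔN24 (100 µg) was preincubated 20 min at rt with compound (1–25 µM) in 50 mM Tris-HCl pH 7.5, 150 mM NaCl, 5 mM CaCl2. IsdA64-323 (150 µg) and 3 mM Gly3 were then added for 1.5 hr at 37 °C. […] Three independent experiments.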
# Staphylococcus aureus [8] = assay: Antibacterial activity against Staphylococcus aureus subsp. aureus str. Newman assessed as reduction in bacterial growth at 200 uM incubated for 24 hrs; assay type: functional, organism-based; how it was run: as §1
# [9] = Cmax in mouse at 10 mg/kg, ip administered as single dose; assay type: ADME, organism-based; parameters: dose 10 mg/kg, route intraperitoneal; details: in vivo
# Staphylococcus aureus [10] = assay: Antibiofilm activity against Staphylococcus aureus subsp. aureus USA300 assessed as reduction in biofilm formation at 25 to 100 uM incubated for 18 hrs by Crystal violet staining assay; assay type: functional, organism-based
# How it was run: (§2)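 Overnight culture diluted 1:100 in TSB, plated in quadruplicate with inhibitor, and held static at 37 °C for 18 hr. Wells rinsed with PBS, and the dried, fixed biofilm stained with 0.1% crystal violet for 15 min. Stain dissolved in 30% acetic acid and absorbance read at 595 nm. Three independent experiments.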
# Staphylococcus aureus [11] = assay: Antibiofilm activity against Staphylococcus aureus subsp. aureus str. Newman assessed as reduction in biofilm biomass at 25 to 100 uM incubated for 18 hrs by Crystal violet staining assay; assay type: functional, organism-based; how it was run: as §2
# [12] = system: Sortase A (Staphylococcus aureus), Q9S446 [UNDEFINED MUTATION]; assay: Time dependent inhibition of Staphylococcus aureus SrtA delta N24 mutant expressed in Escherichia coli BL21 (DE3) assessed as reduction in IsdA (64 to 323 residues) transpeptidation by SDS-PAGE analysis
# Sortase A [13] = target: T1, Sortase A; assay: Inhibition of Staphylococcus aureus SrtA delta N24 mutant expressed in Escherichia coli BL21 (DE3) using Abz-LPATG-Dnp substrate incubated for 20 mins by FRET-based assay
# How it was run: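 His-tagged SrtAΔN24 (1 µM) was preincubated 20 min at rt with compound (0.2–100 µM) in 50 mM Tris-HCl pH 7.5, 150 mM NaCl, 5 mM CaCl2. Abz-LPATG-Dnp was added at 10 µM and fluorescence (ex 309 / em 420 nm) was read each minute for 20 min. IC50 came from a sigmoidal fit. Technical triplicates, three independent experiments.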
# [14] = system: Sortase A (Staphylococcus aureus), Q9S446 [UNDEFINED MUTATION]; assay: Covalent binding affinity to Staphylococcus aureus SrtA delta N24 mutant assessed as induction of m/z shift incubated for 12 hrs by ESI-LC/MS analysis
# How it was run: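 His-tagged SrtAΔN24 preincubated 12 hr with or without a 10-fold excess of compound. Diluted in 50% acetonitrile / 0.2% formic acid, run on a C8 column with a 10–90% acetonitrile gradient over 11 min, then ESI-TOF MS. MTSET served as the covalent reference.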
# [15] = system: Sortase A (Staphylococcus aureus), Q9S446 [UNDEFINED MUTATION]; assay: Reversible inhibition of Staphylococcus aureus SrtA delta N24 mutant expressed in Escherichia coli BL21 (DE3) assessed as reduction in IsdA (64 to 323 residues) transpeptidation incubated for 20 mins followed by 10 fold compound dilution by SDS-PAGE analysis
# [16] = system: Sortase A (Staphylococcus aureus), Q9S446 [UNDEFINED MUTATION]; assay: Inhibition of SrtA delta N24 mutant in Staphylococcus aureus subsp. aureus str. Newman reduction in abundance of anchored SpA at 50 to 200 uM by Western blot analysis
# How it was run: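 Newman was diluted 1:1000 and grown at 37 °C with inhibitor to A600 3.0. Cells were PBS-washed and digested with lysozyme for 30 min at 37 °C. Protoplasts were removed and the supernatant (cell wall fraction) was separated by SDS-PAGE and immunoblotted for SpA, with ClpP as the loading control. Three independent experiments.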
# [17] = system: Sortase A (Staphylococcus aureus), Q9S446 [UNDEFINED MUTATION]; assay: Effect on structural folding of Staphylococcus aureus SrtA delta N24 mutant expressed in Escherichia coli BL21 (DE3 assessed as induction of gross structural perturbations by CD spectroscopy
# How it was run: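 SrtAΔN24 at 10 µM was incubated with compound dissolved in methanol, and CD spectra were recorded. Two independent experiments.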
# [18] = system: Sortase A (Staphylococcus aureus), Q9S446 [UNDEFINED MUTATION]; assay: Inhibition of SrtA delta N24 mutant in Staphylococcus aureus subsp. aureus str. Newman reduction in abundance of anchored SpA by FITC-labeled human IgG fluorescence based assay
# How it was run: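 Newman wild type and ΔsrtA were diluted 1:1000 in TSB and grown at 37 °C with inhibitor until A600 reached 1.0. Cells were PBS-washed, labelled with FITC-human IgG for 30 min at rt, and washed again before fluorescence was read. Triplicate wells, three independent experiments, unpaired two-tailed t-test.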
smiles,measurement,setting,value
O=c1sn(-c2cccc3ccccc23)c(=O)n1Cc1ccccc1 [TIDEGLUSIB],survival at 40 mg/kg/day,Staphylococcus aureus [1],40%
same,MIC,Staphylococcus aureus [2],> 100 µg/mL
same,Activity,Staphylococcus aureus [3],Non-Toxic
same,Activity,Staphylococcus aureus [4],Active
same,solubility,[5],11 µg/mL
same,inhibition,[6],Active
same,IC50,Sortase A [7],5.9 µM
same,inhibition,Staphylococcus aureus [8],Active
same,Cmax,[9],137 ng/mL
same,Activity,Staphylococcus aureus [10],Active
same,Activity,Staphylococcus aureus [11],Active
same,TDI,[12],inactive
same,IC50,Sortase A [13],0.6 µM
same,Activity,[14],inactive
same,inhibition,[15],Active
same,inhibition,[16],Active
same,Activity,[17],inactive
same,inhibition,[18],Dose-dependent effect
